Measurements reported in ChEMBL document CHEMBL1649273, “In vivo activity of a novel anti-methicillin-resistant Staphylococcus aureus cephalosporin, ceftaroline, against vancomycin-susceptible and -resistant Enterococcus faecalis strains in a rabbit endocarditis model: a comparative study with linezolid and vancomycin” (2009).
Calls of active or inactive are those of the source. No cut-off for these calls is given here.

Legend:
[1] = system: Enterococcus faecalis; assay: Antibacterial activity against vancomycin-susceptible Enterococcus faecalis EF 12704 assessed as log reduction in bacterial count at 12 mg/l after 24 hrs by time kill assay; type: functional
Outline: (§1)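 Time-kill experiments used an inoculum of 5 × 10^6 CFU/ml, with bacterial counts followed over 24 h.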

[2] = system: Enterococcus faecalis; assay: Antibacterial activity against vancomycin-susceptible Enterococcus faecalis EF 12704 infected in New Zealand White rabbit assessed as reduction of bacterial count in aortic valve vegetations at 10 mg/kg, administered through ear vein every 12 hrs for 4 days (reference value: 8.56 +/- 0.74 CFU/g); type: functional
Outline: (§2)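 New Zealand White rabbits were anesthetized and given left-ventricular catheters. Endocarditis was induced 24 h later with 10^8 CFU E. faecalis. From 24 h post-inoculation, drug was given via the marginal ear vein by computer-controlled pump, simulating human pharmacokinetics of 600 mg every 12 h (10 mg/kg/12 h). After 4 days, aortic vegetations were excised, weighed, homogenized in 0.5 ml saline and cultured quantitatively on agar for 24 h at 37°C.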

[3] = system: Enterococcus faecalis; assay: Antibacterial activity against vancomycin-susceptible Enterococcus faecalis EF 12704 infected in New Zealand White rabbit assessed as log reduction of bacterial count in aortic valve vegetations at 10 mg/kg, administered through ear vein every 12 hrs for 4 days; type: functional; outline: as §2
[4] = system: Enterococcus faecalis; assay: Antibacterial activity against vancomycin-susceptible Enterococcus faecalis EF 12704 infected in New Zealand White rabbit assessed as reduction of bacterial count in aortic valve vegetations administered through ear vein every 12 hrs for 4 days (reference value: 8.56 +/- 0.74 CFU/g); type: functional
[5] = system: Enterococcus faecalis; assay: Antibacterial activity against vancomycin-susceptible Enterococcus faecalis EF 12704 assessed as bactericidal activity at 25 mg/l after 24 hrs by time kill assay; type: functional, organism-based; outline: as §1
[6] = system: Enterococcus faecalis; assay: Antibacterial activity against vancomycin-resistant Enterococcus faecalis EF NJ1 assessed as bactericidal activity at 25 mg/l after 24 hrs by time kill assay; type: functional, organism-based; outline: as §1
[7] = system: Enterococcus faecalis; assay: Antibacterial activity against vancomycin-resistant Enterococcus faecalis EF NJ1 infected in New Zealand White rabbit assessed as reduction of bacterial count in aortic valve vegetations administered through ear vein every 12 hrs for 4 days (reference value: 8.60 +/- 0.54 CFU/g); type: functional
[8] = system: Enterococcus faecalis; assay: Antibacterial activity against vancomycin-resistant Enterococcus faecalis EF NJ1 infected in New Zealand White rabbit assessed as log reduction of bacterial count in aortic valve vegetations at 10 mg/kg, administered through ear vein every 12 hrs for 4 days; type: functional; outline: as §2

For `CC(=O)NC[C@H]1CN(c2ccc(N3CCOCC3)c(F)c2)C(=O)O1` [LINEZOLID], the log10CFU/ml [1] was 1, the log10CFU/g [2] was 6.88 and the log10CFU/g [3] was >3.

`CN[C@H](CC(C)C)C(=O)N[C@H]1C(=O)N[C@@H](CC(N)=O)C(=O)N[C@H]2C(=O)N[C@H]3C(=O)N[C@H](C(=O)N[C@H](C(=O)O)c4cc(O)cc(O)c4-c4cc3ccc4O)[C@H](O)c3ccc(c(Cl)c3)Oc3cc2cc(c3O[C@@H]2O[C@H](CO)[C@@H](O)[C@H](O)[C@H]2O[C@H]2C[C@](C)(N)[C@H](O)[C@H](C)O2)Oc2ccc(cc2Cl)[C@H]1O` [VANCOMYCIN] was tested, and the log10CFU/g [3] was 2, the log10CFU/g [4] was 6.7 and the Activity [5] was “inactive”. The Activity [6] was “inactive”, the log10CFU/g [7] was 8.01 and the log10CFU/g [8] was 2.
